Source: ChEMBL document CHEMBL3414433, “Discovery and profiling of a selective and efficacious Syk inhibitor” (J Med Chem, 2015)
Calls of active or inactive are those of the source. No cut-off for these calls is given here.

Columns and labels:
[1] = target: Tyrosine-protein kinase SYK (Homo sapiens, UniProt P43405); experiment: Inhibition of Syk in anti-CD32 stimulated CD14+ human monocytes assessed as phospho-SLP76 level preincubated for 30 mins followed by anti-CD32 stimulation measured after 5 mins by flow cytometric analysis
[2] = target: T1, Voltage-gated inwardly rectifying potassium channel KCNH2 (Homo sapiens, UniProt Q12809); experiment: Inhibition of human ERG expressed in CHO cells by automated Qpatch clamp assay; type: cell-based
T1 sequence (Q12809 whole entry): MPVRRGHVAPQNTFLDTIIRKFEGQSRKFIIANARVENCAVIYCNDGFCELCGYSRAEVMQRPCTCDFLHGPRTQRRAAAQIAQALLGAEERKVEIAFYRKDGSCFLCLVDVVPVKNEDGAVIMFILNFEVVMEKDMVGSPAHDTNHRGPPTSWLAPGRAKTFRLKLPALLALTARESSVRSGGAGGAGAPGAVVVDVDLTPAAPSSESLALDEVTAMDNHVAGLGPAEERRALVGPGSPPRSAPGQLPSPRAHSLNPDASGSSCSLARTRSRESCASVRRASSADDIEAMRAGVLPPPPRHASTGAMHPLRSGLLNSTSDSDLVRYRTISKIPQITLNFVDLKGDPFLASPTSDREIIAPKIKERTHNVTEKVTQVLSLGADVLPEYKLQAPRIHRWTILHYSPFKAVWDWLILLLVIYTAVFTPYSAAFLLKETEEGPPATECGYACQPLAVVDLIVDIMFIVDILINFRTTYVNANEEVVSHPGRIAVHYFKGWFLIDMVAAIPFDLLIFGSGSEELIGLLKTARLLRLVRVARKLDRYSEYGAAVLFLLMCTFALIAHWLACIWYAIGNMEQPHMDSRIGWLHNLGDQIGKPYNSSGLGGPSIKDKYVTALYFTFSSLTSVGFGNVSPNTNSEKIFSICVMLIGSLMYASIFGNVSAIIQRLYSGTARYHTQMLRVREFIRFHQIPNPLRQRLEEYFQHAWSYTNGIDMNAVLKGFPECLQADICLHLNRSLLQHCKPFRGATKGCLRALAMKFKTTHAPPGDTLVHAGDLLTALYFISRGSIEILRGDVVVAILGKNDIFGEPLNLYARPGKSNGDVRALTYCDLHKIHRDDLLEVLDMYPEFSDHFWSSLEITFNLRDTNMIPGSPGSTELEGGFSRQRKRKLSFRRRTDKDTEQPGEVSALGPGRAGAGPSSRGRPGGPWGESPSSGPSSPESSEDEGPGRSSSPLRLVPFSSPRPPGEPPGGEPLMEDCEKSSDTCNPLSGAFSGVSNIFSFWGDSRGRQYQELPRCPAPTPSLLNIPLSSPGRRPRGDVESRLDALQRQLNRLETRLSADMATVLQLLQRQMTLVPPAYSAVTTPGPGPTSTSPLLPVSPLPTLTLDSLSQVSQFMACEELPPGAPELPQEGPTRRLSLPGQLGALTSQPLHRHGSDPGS

Rattus norvegicus [3] = experiment: Dose normalized AUC in Sprague-Dawley rat at 3 mg/kg, po administered as cassette dosing; type: ADME, organism-based; set-up: dose 3 mg/kg, route oral; details: in vivo
Outline: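 Rat PK: i.v. 1 mg/kg in NMP/PEG200 (3:7); p.o. 3 mg/kg in CMC/water/Tween (0.5:99:0.5). Exposure values dose normalized.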

[4] = target: T2, Tyrosine-protein kinase receptor UFO (Homo sapiens, UniProt P30530); experiment: Competitive binding affinity to human AXL
T2 sequence (P30530 whole entry): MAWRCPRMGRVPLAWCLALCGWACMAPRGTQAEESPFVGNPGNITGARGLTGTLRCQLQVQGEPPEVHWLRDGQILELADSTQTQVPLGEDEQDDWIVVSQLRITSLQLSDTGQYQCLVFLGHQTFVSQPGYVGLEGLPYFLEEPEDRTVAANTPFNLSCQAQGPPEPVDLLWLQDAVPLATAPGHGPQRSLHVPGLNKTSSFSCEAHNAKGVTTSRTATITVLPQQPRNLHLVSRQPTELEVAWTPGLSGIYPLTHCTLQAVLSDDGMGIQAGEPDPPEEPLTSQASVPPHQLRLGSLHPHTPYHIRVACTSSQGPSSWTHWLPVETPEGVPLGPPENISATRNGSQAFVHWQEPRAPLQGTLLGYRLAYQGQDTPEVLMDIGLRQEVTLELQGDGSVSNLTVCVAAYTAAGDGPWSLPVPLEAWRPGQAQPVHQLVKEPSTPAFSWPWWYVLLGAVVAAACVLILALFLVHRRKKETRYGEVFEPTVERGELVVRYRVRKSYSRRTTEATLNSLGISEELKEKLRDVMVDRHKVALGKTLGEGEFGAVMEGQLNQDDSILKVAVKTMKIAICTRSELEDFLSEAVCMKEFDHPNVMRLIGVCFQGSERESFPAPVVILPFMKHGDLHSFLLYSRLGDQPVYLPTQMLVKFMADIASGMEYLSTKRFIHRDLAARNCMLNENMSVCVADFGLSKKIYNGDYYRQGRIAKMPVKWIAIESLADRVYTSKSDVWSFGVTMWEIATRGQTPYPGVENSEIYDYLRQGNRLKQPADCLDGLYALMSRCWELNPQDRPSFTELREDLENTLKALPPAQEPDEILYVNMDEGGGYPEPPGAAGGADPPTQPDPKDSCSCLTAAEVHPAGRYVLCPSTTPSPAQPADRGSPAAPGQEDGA

[5] = target: T3, Mitogen-activated protein kinase kinase kinase 2 (Homo sapiens, UniProt Q9Y2U5); experiment: Competitive binding affinity to human MAP3K2
T3 sequence (Q9Y2U5 whole entry): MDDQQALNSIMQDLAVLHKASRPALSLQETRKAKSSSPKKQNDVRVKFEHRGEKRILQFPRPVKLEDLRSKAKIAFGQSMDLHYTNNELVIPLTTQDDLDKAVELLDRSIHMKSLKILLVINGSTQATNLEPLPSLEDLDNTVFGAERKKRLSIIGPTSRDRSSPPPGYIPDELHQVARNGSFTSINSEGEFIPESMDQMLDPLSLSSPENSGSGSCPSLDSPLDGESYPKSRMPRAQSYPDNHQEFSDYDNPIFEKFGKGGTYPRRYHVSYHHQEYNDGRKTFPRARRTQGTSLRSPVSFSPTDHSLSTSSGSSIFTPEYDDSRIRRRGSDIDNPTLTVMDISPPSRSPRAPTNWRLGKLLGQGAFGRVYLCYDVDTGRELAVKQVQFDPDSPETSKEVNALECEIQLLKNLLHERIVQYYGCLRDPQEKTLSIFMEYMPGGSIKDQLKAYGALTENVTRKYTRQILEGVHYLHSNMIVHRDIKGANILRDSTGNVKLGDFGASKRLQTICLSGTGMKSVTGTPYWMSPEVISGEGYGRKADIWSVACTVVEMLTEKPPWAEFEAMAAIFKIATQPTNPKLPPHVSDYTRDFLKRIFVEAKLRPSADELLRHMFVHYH

[6] = target: Serine/threonine-protein kinase PAK 5 (Homo sapiens, UniProt Q9P286); experiment: Competitive binding affinity to human PAK7
Serine/threonine-protein kinase PAK 5, sequence (Q9P286 whole entry): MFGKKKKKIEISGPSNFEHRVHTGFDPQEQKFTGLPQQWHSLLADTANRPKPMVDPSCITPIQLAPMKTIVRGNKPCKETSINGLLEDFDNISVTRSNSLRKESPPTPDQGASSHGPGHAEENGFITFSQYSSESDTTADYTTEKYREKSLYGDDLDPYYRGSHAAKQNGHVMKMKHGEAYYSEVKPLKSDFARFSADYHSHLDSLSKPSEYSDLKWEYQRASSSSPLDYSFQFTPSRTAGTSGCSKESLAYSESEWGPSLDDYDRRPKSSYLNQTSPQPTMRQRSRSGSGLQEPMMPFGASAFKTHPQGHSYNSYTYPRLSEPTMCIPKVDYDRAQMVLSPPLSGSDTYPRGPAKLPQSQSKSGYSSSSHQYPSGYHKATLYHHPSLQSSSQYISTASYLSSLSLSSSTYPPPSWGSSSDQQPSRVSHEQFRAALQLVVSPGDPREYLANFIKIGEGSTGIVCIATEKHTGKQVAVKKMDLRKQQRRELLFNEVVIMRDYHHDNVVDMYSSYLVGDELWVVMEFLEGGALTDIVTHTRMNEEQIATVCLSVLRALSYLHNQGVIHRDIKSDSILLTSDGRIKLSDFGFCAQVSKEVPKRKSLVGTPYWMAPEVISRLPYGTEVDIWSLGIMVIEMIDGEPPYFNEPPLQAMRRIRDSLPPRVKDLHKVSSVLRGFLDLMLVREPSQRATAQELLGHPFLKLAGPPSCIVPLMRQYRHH

[7] = target: Proto-oncogene tyrosine-protein kinase ROS (Homo sapiens, UniProt P08922); experiment: Competitive binding affinity to human ROS1
Proto-oncogene tyrosine-protein kinase ROS, sequence (P08922 whole entry): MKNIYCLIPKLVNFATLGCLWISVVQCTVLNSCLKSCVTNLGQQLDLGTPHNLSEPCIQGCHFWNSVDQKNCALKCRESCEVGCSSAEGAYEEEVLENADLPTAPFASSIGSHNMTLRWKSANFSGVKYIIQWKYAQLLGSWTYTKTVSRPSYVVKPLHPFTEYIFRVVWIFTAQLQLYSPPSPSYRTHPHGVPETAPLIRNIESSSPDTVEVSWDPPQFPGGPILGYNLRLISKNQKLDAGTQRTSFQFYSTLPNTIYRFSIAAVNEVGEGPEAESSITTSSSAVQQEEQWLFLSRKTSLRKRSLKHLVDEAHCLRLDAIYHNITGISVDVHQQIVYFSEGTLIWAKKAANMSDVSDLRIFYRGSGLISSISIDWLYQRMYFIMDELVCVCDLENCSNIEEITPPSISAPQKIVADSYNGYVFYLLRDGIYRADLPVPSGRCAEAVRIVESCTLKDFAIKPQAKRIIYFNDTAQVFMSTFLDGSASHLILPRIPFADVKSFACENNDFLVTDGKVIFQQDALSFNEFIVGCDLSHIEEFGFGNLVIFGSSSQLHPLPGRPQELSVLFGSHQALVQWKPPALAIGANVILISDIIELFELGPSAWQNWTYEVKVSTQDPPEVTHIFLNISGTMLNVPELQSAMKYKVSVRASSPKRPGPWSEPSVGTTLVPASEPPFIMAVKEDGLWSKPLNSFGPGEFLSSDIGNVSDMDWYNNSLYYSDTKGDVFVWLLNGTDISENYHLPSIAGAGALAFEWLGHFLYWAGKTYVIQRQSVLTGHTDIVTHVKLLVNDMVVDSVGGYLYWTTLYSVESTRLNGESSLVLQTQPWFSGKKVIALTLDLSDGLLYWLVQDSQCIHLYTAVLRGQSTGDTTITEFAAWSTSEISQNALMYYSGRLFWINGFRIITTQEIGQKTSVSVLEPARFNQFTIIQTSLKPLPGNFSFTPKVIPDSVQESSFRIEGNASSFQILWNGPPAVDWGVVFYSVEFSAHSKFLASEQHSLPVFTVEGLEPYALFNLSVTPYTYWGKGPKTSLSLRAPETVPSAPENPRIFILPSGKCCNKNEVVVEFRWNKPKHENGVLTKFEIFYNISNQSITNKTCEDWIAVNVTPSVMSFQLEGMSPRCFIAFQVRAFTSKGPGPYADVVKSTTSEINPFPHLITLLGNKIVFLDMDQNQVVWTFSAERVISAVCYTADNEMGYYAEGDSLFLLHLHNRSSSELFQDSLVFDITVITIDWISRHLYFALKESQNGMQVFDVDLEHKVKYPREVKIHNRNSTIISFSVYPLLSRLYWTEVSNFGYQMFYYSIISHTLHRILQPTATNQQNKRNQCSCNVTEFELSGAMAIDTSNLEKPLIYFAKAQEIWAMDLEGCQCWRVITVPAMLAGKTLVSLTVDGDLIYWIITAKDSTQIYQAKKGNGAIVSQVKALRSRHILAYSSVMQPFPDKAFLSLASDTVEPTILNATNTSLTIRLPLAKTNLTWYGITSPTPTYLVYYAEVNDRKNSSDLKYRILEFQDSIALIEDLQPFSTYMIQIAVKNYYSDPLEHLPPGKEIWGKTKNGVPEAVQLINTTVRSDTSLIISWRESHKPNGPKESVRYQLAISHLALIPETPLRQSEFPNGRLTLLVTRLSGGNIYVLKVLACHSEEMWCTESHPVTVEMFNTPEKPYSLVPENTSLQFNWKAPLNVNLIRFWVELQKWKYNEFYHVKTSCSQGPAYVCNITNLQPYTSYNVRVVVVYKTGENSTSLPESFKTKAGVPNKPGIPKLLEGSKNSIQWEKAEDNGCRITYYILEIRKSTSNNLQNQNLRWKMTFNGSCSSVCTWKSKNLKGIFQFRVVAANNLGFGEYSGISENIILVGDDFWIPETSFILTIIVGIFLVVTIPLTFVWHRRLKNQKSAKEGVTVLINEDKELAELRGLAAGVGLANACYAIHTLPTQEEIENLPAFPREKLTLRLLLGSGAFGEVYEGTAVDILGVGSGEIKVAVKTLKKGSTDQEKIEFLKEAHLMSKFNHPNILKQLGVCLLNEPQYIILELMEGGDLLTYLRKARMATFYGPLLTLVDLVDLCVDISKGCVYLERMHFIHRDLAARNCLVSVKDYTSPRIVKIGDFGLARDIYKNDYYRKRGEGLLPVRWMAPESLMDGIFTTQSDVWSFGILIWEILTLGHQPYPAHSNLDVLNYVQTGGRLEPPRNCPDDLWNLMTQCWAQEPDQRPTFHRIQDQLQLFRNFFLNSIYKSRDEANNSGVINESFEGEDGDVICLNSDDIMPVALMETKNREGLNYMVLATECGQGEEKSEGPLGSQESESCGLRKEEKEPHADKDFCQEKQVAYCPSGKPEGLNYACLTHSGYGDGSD

[8] = Drug uptake in Lewis rat blood at 22 mg/kg, po measured after 2 hrs; type: ADME, organism-based; set-up: dose 22 mg/kg, route oral; details: read-out: Drug uptake
Outline: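 Single oral dose of 22 mg/kg to Lewis rats; blood sampled at 2, 4 and 24 h after dosing for compound level and ex vivo FcγR-induced phospho-SLP76 in peripheral blood monocytes.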

Rattus norvegicus [9] = experiment: Antiarthritic activity in Lewis rat collagen-induced arthritis model assessed as reversal of paw swelling at 3 to 30 mg/kg, po qd administered on day 15 post immunization measured after day 28; type: functional, organism-based
Outline: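 Collagen arthritis in female Lewis rats (porcine collagen day 0, boost day 7); swollen-joint rats randomized and given oral doses of 3, 10 or 30 mg/kg once daily, days 15–28. Swelling scored visually three times a week, per paw 0−3 metatarsal plus 0−3 ankle, composite 0−12 per rat; group means calculated.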

[10] = Drug uptake in blood of Lewis rat collagen-induced arthritis model at 30 mg/kg, po qd administered on day 15 post immunization measured at 4 hrs on day 18; type: ADME, organism-based; set-up: dose 30 mg/kg, route oral; details: read-out: Drug uptake
Outline: (§1)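 Collagen-arthritic Lewis rats given 3, 10 or 30 mg/kg p.o. once daily from day 15; blood levels measured on day 18 (third day of treatment) at 4, 8 and 24 h after dosing.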

[11] = Drug uptake in blood of Lewis rat collagen-induced arthritis model at 30 mg/kg, po qd administered on day 15 post immunization measured at 8 hrs on day 18; type: ADME, organism-based; set-up: dose 30 mg/kg, route oral; details: read-out: Drug uptake; outline: as §1
[12] = Drug uptake in blood of Lewis rat collagen-induced arthritis model at 3 mg/kg, po qd administered on day 15 post immunization measured at 24 hrs on day 18; type: ADME, organism-based; set-up: dose 3 mg/kg, route oral; details: read-out: Drug uptake; outline: as §1
[13] = Drug uptake in blood of Lewis rat collagen-induced arthritis model at 10 mg/kg, po qd administered on day 15 post immunization measured at 24 hrs on day 18; type: ADME, organism-based; set-up: dose 10 mg/kg, route oral; details: read-out: Drug uptake; outline: as §1
Canis familiaris = species: Canis familiaris; experiment: Hepatotoxicity in dog assessed as portal inflammation measured for 4 weeks by GLP study; type: toxicity, organism-based, Canis lupus familiaris; details: in vivo, 672 h
[14] = target: T1, Voltage-gated inwardly rectifying potassium channel KCNH2; experiment: Inhibition of human ERG by GLP study

## NC(=O)c1nnc(N[C@@H]2CCCC[C@@H]2N)nc1Nc1cccc2cc[nH]c12
[1]
  IC50: 367 nM
[2]
  IC50: 25900 nM
Rattus norvegicus [3]
  AUC/dose: 877 nM·h
[4]
  Kd: 71 nM
[5]
  Kd: 140 nM
[6]
  Kd: 12 nM
[7]
  Kd: 120 nM
[8]
  concentration at 2 h: 900 nM
Rattus norvegicus [9]
  Activity: Active
[10]
  concentration at 4 h: 2890 nM
[11]
  concentration at 8 h: 1720 nM
[12]
  concentration at 24 h: 35 nM
[13]
  concentration at 24 h: 156 nM
Canis familiaris
  Activity: Toxic
[14]
  IC50: 5000 nM
